What is called inhibition is the percentage by which the read-out fell short of the control. Usually IC50 stands for the point on the concentration scale where inhibition reaches its midpoint.

Some results are limits rather than exact numbers.

The subject of data set [1] is mitochondrial DNA. The data set is described as follows: Mitochondrial toxicity in human HepG2 cells assessed as percent inhibition of mitochondrial DNA at 10 uM after 14 days by real-time PCR. The class given is cell-based. In outline: (§1)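 Low-passage HepG2 cells seeded at 5,000 cells/well on collagen-coated plates and cultured 14 days with 10 or 100 μM NRTI. mtDNA and β-actin DNA quantified by real-time PCR in duplicate; mtDNA normalized to β-actin and expressed relative to untreated cells. At least two independent experiments; ranges given.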

Data set [2] relates to mitochondrial DNA. Put plainly: Mitochondrial toxicity in human HepG2 cells assessed as percent inhibition of mitochondrial DNA at 100 uM after 14 days by real-time PCR. The class given is cell-based. In outline:
as §1

In data set [3] the test system is HepG2. Put plainly: Mitochondrial toxicity in human HepG2 cells assessed as percent mitochondrial DNA production at 10 uM after 14 days by real-time PCR relative to control. The format is cell-based. To be noted: hepg2, 336 h. The gist of the method: as §1
(Real-time PCR tracks product formation cycle by cycle.)

In data set [4] the test system is HepG2. The data set is described as follows: Mitochondrial toxicity in human HepG2 cells assessed as percent mitochondrial DNA production at 100 uM after 14 days by real-time PCR relative to control. The class given is cell-based. To be noted: hepg2, 336 h. In outline: as §1
Data set [5] has as its system HepG2. The data set is described as follows: Mitochondrial toxicity in human HepG2 cells assessed as percent lactic acid production at 10 uM after 14 days by real-time PCR relative to beta-actin DNA. To be noted: hepg2, 336 h. The format is cell-based. The gist of the method:
(§2)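 HepG2 cells cultured 14 days with 10 or 100 μM NRTI. Lactic acid quantified with a D-/L-lactic acid enzymatic test kit and expressed relative to β-actin DNA and to untreated control.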

Data set [6] concerns HepG2. Put plainly: Mitochondrial toxicity in human HepG2 cells assessed as percent lactic acid production at 100 uM after 14 days by real-time PCR relative to beta-actin DNA. The format is cell-based. To be noted: hepg2, 336 h. In outline: as §2
The subject of data set [7] is beta-actin DNA. Put plainly: Mitochondrial toxicity in human HepG2 cells assessed as percent inhibition of beta-actin DNA at 10 uM after 14 days by real-time PCR. The format is cell-based. In outline:
as §1

The subject of data set [8] is beta-actin DNA. The data set is described as follows: Mitochondrial toxicity in human HepG2 cells assessed as percent inhibition of beta-actin DNA at 100 uM after 14 days by real-time PCR. The class given is cell-based. In outline: as §1
In data set [9] the test system is Human immunodeficiency virus 1. Put plainly: Antiviral activity against HIV1 infected in human HeLa P4/R5 cells assessed as inhibition of viral replication. The note with it: Human immunodeficiency virus 1, HeLa. The format is functional, organism-based. The gist of the method: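 Single-cycle assay in P4/R5 HeLa cells carrying an HIV LTR-driven, Tat-activated β-galactosidase gene. Cells kept in phenol red-free DMEM with 10% FBS and 0.5 μg/ml puromycin. Virus stock titred on these cells by threefold endpoint dilution (Reed-Muench). At least three independent experiments.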

Data set [10] concerns Human immunodeficiency virus 1. Put plainly: Antiviral activity against HIV1 infected in human MT2 cells assessed as inhibition of viral replication. The class given is functional, organism-based. To be noted: Human immunodeficiency virus 1, MT2.
Data set [11] concerns Human immunodeficiency virus 1. The data set is described as follows: Antiviral activity against HIV1 infected in human PBMC assessed as inhibition of viral replication. The class given is functional, organism-based. The gist of the method:
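PBMC from healthy seronegative donors, isolated on a Ficoll-Hypaque gradient and stimulated with PHA for 2-3 days before infection. At least three independent experiments.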

In data set [12] the test system is Human immunodeficiency virus 1. Put plainly: Antiviral activity against HIV1 harboring reverse transcriptase K65R mutant infected in human HeLa P4/R5 cells assessed as inhibition of viral replication. The class given is functional, organism-based. The note with it: Human immunodeficiency virus 1, HeLa. The gist of the method: (§3)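 Single-replication-cycle assay in P4/R5 cells: HeLa stably carrying a Tat-activated β-galactosidase gene under an HIV LTR promoter, grown in phenol red-free DMEM with 10% FBS and 0.5 μg/ml puromycin. Virus stocks were titred in P4/R5 cells by threefold endpoint dilution (Reed–Muench).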

In data set [13] the test system is Human immunodeficiency virus 1. The data set is described as follows: Antiviral activity against HIV1 harboring reverse transcriptase M184V mutant infected in human HeLa P4/R5 cells assessed as inhibition of viral replication. The class given is functional, organism-based. The note with it: Human immunodeficiency virus 1, HeLa. In outline:
as §3

In data set [14] the test system is Human immunodeficiency virus 1. The data set is described as follows: Ratio of IC50 for HIV1 harboring reverse transcriptase K65R mutant infected in human HeLa P4/R5 cells to wild type HIV1 infected in human HeLa P4/R5 cells. The format is functional. The gist of the method: as §3
Data set [15] relates to Human immunodeficiency virus 1. The data set is described as follows: Ratio of IC50 for HIV1 harboring reverse transcriptase M184V mutant infected in human HeLa P4/R5 cells to wild type HIV1 infected in human HeLa P4/R5 cells. The format is functional. In outline:
as §3

For the compound `Nc1ccn([C@@H]2CS[C@H](CO)O2)c(=O)n1` [LAMIVUDINE], the inhibition at 336 h, 10 µM in the data set with mitochondrial DNA [1] and with beta-actin DNA [7] was less than 1% throughout. The inhibition at 336 h, 100 µM in the data set on mitochondrial DNA [2] was 100%; in the data set with beta-actin DNA [8] it was 94.3%. Moreover, the Activity in the data set on HepG2 [3] was determined as 119%; in the data set on HepG2 [4], 0.6%; with HepG2 [5], 105%; with HepG2 [6] it was 416%. The IC50 was 780 nM in data set [9]; 600 nM in [10]; 30 nM in data set [11]; 60500 nM in data set [12]; greater than 60000 nM in data set [13]. The “Ratio IC50” value in data set [14] is on record as 77; in data set [15], greater than 75.

The values are drawn from ChEMBL document CHEMBL1671666, “Anti-human immunodeficiency virus activity, cross-resistance, cytotoxicity, and intracellular pharmacology of the 3'-azido-2',3'-dideoxypurine nucleosides” (Antimicrob Agents Chemother, 2009).
